Experimental findings from ChEMBL document CHEMBL4017498, “Pilot in Vivo Structure-Activity Relationship of Dihydromethysticin in Blocking 4-(Methylnitrosamino)-1-(3-pyridyl)-1-butanone-Induced O6-Methylguanine and Lung Tumor in A/J Mice” (J Med Chem, 2017) are described below.

Series [1] has as its system Mus musculus. Briefly: Reduction in NNK-induced O6-methylguanine DNA adduct formation in A/J mouse lung at 200 ppm administered with AIN-93 G powder for 7 days followed by NNK-induction on day 7 post dose measured after 4 hrs by LC-ESI-MS/MS method relative to control. The series is classed as functional. Details: scale not given: the % may be the effect or the level left. Put shortly:
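Female A/J mice (6–7 weeks, one-week acclimation) fed AIN-93G powdered diet with 200 ppm compound from Day 0 (ethanol-processed diet for controls; n=3 per treatment, n=6 NNK control). Single i.p. NNK, 100 mg/kg in saline, on Day 7; lungs collected 4 h later. DNA isolated from half lung; O6-mG quantified by LC-MS/MS. Mean ± SD; one-way ANOVA with Dunnett's test versus NNK control.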

For series [2], the system named is Mus musculus. Briefly: Toxicity in NNK-induced long-term lung adenoma A/J mouse model assessed as effect on liver weight at 25 ppm administered with AIN-M powder for […] followed by NNK induction on day 7 at 100 mg/kg during compound dosing and […] post last dose measured after day 119 relative to body weight. The series is classed as organism-based. The following applies: in vivo, po. The procedure, abridged:
(§1)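 Female A/J mice fed AIN-93G diet with compound at 25 ppm. NNK given i.p. at 100 and 67 mg/kg on Day 7 and Day 14. Switched to AIN-M diet 24 h after the last NNK. On Day 119, mice were weighed, euthanized with CO2, and livers excised and weighed. Relative liver weight is liver weight divided by bodyweight for each mouse.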

For series [3], the system named is Mus musculus. Put plainly: Toxicity in NNK-induced long-term lung adenoma A/J mouse model assessed as effect on liver weight at 25 ppm administered with AIN-M powder […] followed by NNK induction on day 7 at 100 mg/kg during compound dosing and […] post last dose measured after day 119. The format is organism-based. The following applies: in vivo, po. The procedure, abridged:
as §1

Series [4] concerns Mus musculus. Put plainly: Toxicity in NNK-induced long-term lung adenoma A/J mouse model assessed as effect on body weight at 25 ppm administered with AIN-M powder […] followed by NNK induction on day 7 at 100 mg/kg during compound dosing and […] at 67 mg/kg post last dose measured every once a week during compound dosing. The format is organism-based. The following applies: in vivo, po. Put shortly:
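Female A/J mice fed AIN-93G diet with compound at 25 ppm. NNK given i.p. at 100 mg/kg on Day 7 and 67 mg/kg on Day 14. Treated diet ended 24 h after the last NNK, followed by AIN-M diet. Bodyweight recorded once weekly and food intake twice weekly through Day 119.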

Series [5] deals with Mus musculus. Put plainly: Reduction in NNK-induced long-term lung adenoma formation in A/J mouse at 25 ppm administered with AIN-M powder […] followed by NNK induction on day 7 at 100 mg/kg during compound dosing and […] post last dose measured after day 119 relative to control. The format is functional. Also noted: scale not given: the % may be the effect or the level left. The procedure, abridged: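 Female A/J mice fed AIN-93G powder diet with compound at 25 ppm (added in ethanol, vacuum-dried, dose checked by HPLC). NNK in saline given i.p. at 100 and 67 mg/kg on Day 7 and Day 14. Treated diet stopped 24 h after the last NNK, then AIN-M diet. On Day 119, surface lung adenomas were counted blinded by a pathologist. Mean ± SD; one-way ANOVA with Dunnett's test vs NNK control.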

Series [6] in a line: Drug level in mouse liver microsomes treated with (+)DHM assessed as CYP450-mediated compound formation by LC-MS/MS method. The series is classed as ADME.
For series [7], the system named is Liver. Briefly: Drug level in mouse liver microsomes treated with (+)DHM by LC-MS/MS method. The format is ADME, microsome. In general terms: Liver microsomes are a subcellular fraction often used to study metabolism.
Series [8] has as its system Liver. Briefly: Drug metabolism in mouse liver microsomes assessed as 7-(benzo[d][1,3]dioxol-5-yl)-5-hydroxy-3-methoxyhept-2-enoic acid formation by LC-MS/MS method. The series is classed as ADME, microsome.
The nature of series [9]: Drug metabolism in mouse liver microsomes assessed as CYP450-mediated 7-(3,4-dihydroxyphenyl)-5-hydroxy-3-methoxyhept-2-enoic acid formation by LC-MS/MS method. The series is classed as ADME.

Regarding `COC1=CC(=O)OC(CCc2ccc3c(c2)CCC3)C1` (stereo not given), the Activity in the series with Mus musculus [1] was 29.6%; with Mus musculus [2] it was “Non-Toxic”; in the series with Mus musculus [3], “Non-Toxic”; with Mus musculus [4] it was “Non-Toxic”; in the series on Mus musculus [5], 10.1%.
For `CO/C(=C/C(=O)O)CC(O)CCc1ccc(O)c(O)c1` (stereo not given), the Drug metabolism entry in series [6] is given as “Metabolite_Detected”.
Take `COC1=CC(=O)CC(CCc2ccc3c(c2)CCC3)C1` (stereo not given): in the series with Mus musculus [1], the Activity amounted to 11.8%.
For the compound `COC1=CC(=O)CC(CCc2ccc3c(c2)OCO3)C1` (stereo not given), the Activity in the series with Mus musculus [1] is 63.8%; in the series on Mus musculus [2], “Non-Toxic”; with Mus musculus [3], “Non-Toxic”; in the series on Mus musculus [4], “Non-Toxic”; in the series on Mus musculus [5] it was 89.4%.
Turning to `CO/C(=C/C(=O)O)CC(O)CCc1ccc2c(c1)OCO2` (stereo not given), the Drug metabolism entry in the series with Liver [7] was “Metabolite_Detected”.
As to `COC1=CC(=O)OC(CCc2ccccc2)C1` (racemic), the Activity was 16.4% in the series on Mus musculus [1]; “Non-Toxic” in the series with Mus musculus [2]; “Non-Toxic” in the series with Mus musculus [3]; “Non-Toxic” with Mus musculus [4]; 6.3% in the series with Mus musculus [5].
Regarding `COC1=CC(=O)OC(CCc2ccc3c(c2)OCO3)C1` (racemic), the Activity with Mus musculus [1] is 72.3%; with Mus musculus [2], “Non-Toxic”; in the series on Mus musculus [3], “Non-Toxic”; in the series with Mus musculus [4], “Non-Toxic”; in the series on Mus musculus [5], 94.2%.
Take `COC1=CC(=O)O[C@@H](CCc2ccc3c(c2)OCO3)C1` [DIHYDROMETHYSTICIN]: the Drug metabolism result (in the series with Liver [8]; in series [9]) was “Metabolite_Detected” in each case.
